From PubChem BioAssay come the findings set out here.

Calls of active or inactive are those of the source.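 Rule for the calls, unless noted: active = potentiation averaged over duplicate wells exceeding buffer-only control mean by more than 3 SD; inactive = the rest.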

The nature of experiment [1]: thallium flux activation in parental CHO cells, counter-screen for KCNQ1 potentiator project (AID 493006;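 active = duplicate-averaged activation above buffer control mean plus 5 SD of those controls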;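 for activation: fluorescence ratio of max minus min over baseline after K+ and Tl+ depolarization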). To be noted: parental CHO-K1 cells, FluxOR thallium flux, at 10 µM; hits give high values. Summed up: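 Material: parental CHO-K1 cells, FluxOR dye-loaded; Also added: Potassium/thallium depolarization pulse; Schedule: overnight 37 °C plating, 90 min dye, 20 min dark compound; Signal: kinetic FluxOR fluorescence, 10 s baseline, 110 s after stimulus.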
(In general: A counterscreen serves to expose hits that act by an unwanted route or on another target.)

The target in experiment [2] is Potassium voltage-gated channel subfamily KQT member 1 (Homo sapiens) (UniProt P51787). In words: KCNQ1 potassium channel potentiators, confirmation, FluxOR thallium flux, CHO cells, duplicates (AID 493007).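 For outcome: cells depolarized by a potassium plus thallium sulfate stimulus after compound.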 Particulars: KCNQ1 cell line, FluxOR thallium flux fluorescence, at 10 µM; hits give high values, % of reference activator effect, buffer zero. Summed up:
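System: KCNQ1-expressing CHO cell line; technique: kinetic thallium influx fluorescence with FluxOR dye, 10 s baseline, 110 s post-stimulus; timing: dye 90 min then compound 20 min, both at room temperature; controls: buffer-only wells as 0% and R-L3 activator as 100%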

The target in experiment [3] is Potassium voltage-gated channel subfamily KQT member 2 (Rattus norvegicus) (UniProt O88943). In words: rat KCNQ2 channel potentiation, selectivity assay for KCNQ1 potentiator project, KCNQ2-CHO-K1 cells (AID 493009;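 active = mean duplicate potentiation above the buffer control mean plus 5 SD of buffer wells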;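 note: assay conditions were tuned for KCNQ1 rather than KCNQ2 modulators; signal is max minus min fluorescence divided by baseline after thallium stimulus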). Particulars: FluxOR thallium flux fluorescence, at 10 µM; hits give high values, scaled: buffer 0, activator control 100.
Sequence of Potassium voltage-gated channel subfamily KQT member 2 (Rattus norvegicus) (O88943 whole entry, looked up): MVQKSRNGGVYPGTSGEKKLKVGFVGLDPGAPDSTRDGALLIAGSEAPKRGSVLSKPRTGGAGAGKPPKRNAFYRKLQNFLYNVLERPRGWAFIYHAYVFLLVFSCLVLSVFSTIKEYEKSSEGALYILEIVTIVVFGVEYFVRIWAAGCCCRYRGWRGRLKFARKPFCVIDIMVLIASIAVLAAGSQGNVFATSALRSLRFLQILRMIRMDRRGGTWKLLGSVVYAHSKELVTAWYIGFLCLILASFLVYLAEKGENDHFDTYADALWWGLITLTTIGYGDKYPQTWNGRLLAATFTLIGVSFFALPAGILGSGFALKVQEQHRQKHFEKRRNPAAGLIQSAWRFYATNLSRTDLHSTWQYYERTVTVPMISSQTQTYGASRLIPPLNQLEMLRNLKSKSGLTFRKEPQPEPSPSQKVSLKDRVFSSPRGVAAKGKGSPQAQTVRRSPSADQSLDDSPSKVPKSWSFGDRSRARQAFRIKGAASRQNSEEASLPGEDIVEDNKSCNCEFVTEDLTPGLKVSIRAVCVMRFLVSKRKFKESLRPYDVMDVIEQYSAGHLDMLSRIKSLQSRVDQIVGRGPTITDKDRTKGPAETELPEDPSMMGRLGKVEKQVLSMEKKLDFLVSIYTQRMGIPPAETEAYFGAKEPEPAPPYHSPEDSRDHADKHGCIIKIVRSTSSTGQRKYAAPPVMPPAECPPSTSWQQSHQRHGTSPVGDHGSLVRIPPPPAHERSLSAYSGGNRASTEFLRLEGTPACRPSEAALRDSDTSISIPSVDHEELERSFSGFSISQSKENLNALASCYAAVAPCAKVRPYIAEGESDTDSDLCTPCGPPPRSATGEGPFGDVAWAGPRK
Experiment [4] concerns the target Potassium voltage-gated channel subfamily KQT member 1 (Homo sapiens) (UniProt P51787). The experiment can be described thus: KCNQ1 channel current potentiators, confirmation, orthogonal assay for KCNQ1 potentiator project, IonWorks patch clamp, KCNQ1-CHO cells (AID 493184;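 active = current rise at least 3 SD above the untreated control mean in each of two repeat wells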). To be noted: automated patch clamp current, at 10 µM; hits give high values. The method, boiled down:
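Test system: KCNQ1-expressing CHO cells. Medium: pH 7.4 external bath. Probe or stimulus: voltage step from -90 mV holding to +40 mV, 2,000 ms. Compound: 10 µM final, single point. Detection: automated perforated-patch electrophysiology. Read-out: percent current increase versus pre-compound level. Repeats: two replicates.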
In general terms: In patch-clamp work, channel activity is measured electrically.

Sequence of Potassium voltage-gated channel subfamily KQT member 1 (Homo sapiens) (P51787 whole entry, looked up): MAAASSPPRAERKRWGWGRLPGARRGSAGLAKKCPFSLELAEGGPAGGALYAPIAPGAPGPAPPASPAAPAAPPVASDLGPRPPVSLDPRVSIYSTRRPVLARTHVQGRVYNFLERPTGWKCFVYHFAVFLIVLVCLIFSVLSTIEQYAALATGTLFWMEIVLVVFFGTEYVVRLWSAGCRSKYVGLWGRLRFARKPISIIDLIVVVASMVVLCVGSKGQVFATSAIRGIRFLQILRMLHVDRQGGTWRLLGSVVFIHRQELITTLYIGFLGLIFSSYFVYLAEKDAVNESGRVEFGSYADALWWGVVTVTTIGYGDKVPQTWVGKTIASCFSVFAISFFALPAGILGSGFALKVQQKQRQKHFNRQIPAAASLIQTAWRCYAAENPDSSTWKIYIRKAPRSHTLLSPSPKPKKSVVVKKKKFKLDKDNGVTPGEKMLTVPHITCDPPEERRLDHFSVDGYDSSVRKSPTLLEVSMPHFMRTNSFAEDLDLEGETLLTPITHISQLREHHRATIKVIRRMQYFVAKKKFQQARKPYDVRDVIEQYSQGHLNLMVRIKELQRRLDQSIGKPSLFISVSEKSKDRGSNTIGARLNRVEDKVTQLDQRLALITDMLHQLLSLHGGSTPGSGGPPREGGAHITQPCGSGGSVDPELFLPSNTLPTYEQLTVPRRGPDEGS

In the case of `CS(=O)(=O)N1CCC(C(=O)Nc2ccc(OCc3ccccc3)cc2)CC1`, the result in experiment [1], in experiment [2], in experiment [3] and in experiment [4] was inactive.
Consider `COc1cccc(-c2nnc(Nc3nc4c(F)cccc4s3)o2)c1`, for which the activation in experiment [1] is 278% (active). Further, the potentiation is 91.5% (active) in experiment [2] and 280% (active) in experiment [3]. In experiment [4], the outcome was inactive.
`Cc1ccc(OCCN2C(=O)c3ccccc3C2=O)c([N+](=O)[O-])c1`: the result in experiment [1], in experiment [2], in experiment [3] and in experiment [4] was inactive.
In the case of `CCOC(=O)Cc1csc(NC(=S)NC(=O)c2ccccc2Br)n1`, the activation in experiment [1] is 233% (active). Further, the figures for the potentiation in experiment [2] and in experiment [3] were 51% (active) and 239% (active), respectively. For the same compound, in experiment [4], the result was inactive.
For the compound `Cc1cccc(NC(=O)C(=O)NNC(=O)c2ccc(C(C)(C)C)cc2)c1`, in experiment [1], the activation is 485% (active). Moreover, the potentiation in experiment [2] is 179% (active); in experiment [3] it was 483% (active). Moreover, the result in experiment [4] was inactive.
Regarding `Nc1nc(C23CC4CC(CC(C4)C2)C3)cs1`, the outcome in experiment [1], in experiment [2] and in experiment [4] was inactive. The potentiation in experiment [3] was 168% (active).
`COc1cccc2sc(NNC(=O)C3COc4ccccc4O3)nc12` (stereo not given): the result in experiment [1], in experiment [2], in experiment [3] and in experiment [4] was inactive.
For `COC(=O)C1=C(C(=O)OC)[C@@H]2N(C)c3ccccc3[C@@]23C[C@@H](C(=O)OC)N(C(=O)c2ccc(Br)cc2)C3=N1`, the activation in experiment [1] was 158% (active). Also, the potentiation in experiment [2] was 104% (active); in experiment [3], 204% (active). In addition, the outcome in experiment [4] was inactive.
As to `CCCc1cc(-c2n[nH]c(=S)n2C(C)c2ccccc2)cs1` (stereo not given), in experiment [1], the activation is 139% (active). Further, the potentiation in experiment [2] was 37% (active). Moreover, the result in experiment [3] and in experiment [4] was inactive.
For `COc1cc(C(=O)NNC(=O)C2CC2)cc(OC)c1OC`, the result in experiment [1], in experiment [2], in experiment [3] and in experiment [4] was inactive.
`COc1cc2c(cc1OC)CN(C(=O)COc1ccccc1[N+](=O)[O-])CC2`: the outcome in experiment [1], in experiment [2], in experiment [3] and in experiment [4] was inactive.
Consider `C=CCn1c(SCc2ccc(C(=O)O)cc2)nc2sc(C)c(C)c2c1=O`, for which, in experiment [1], the activation is 216% (active). The potentiation in experiment [2] is 72.5% (active); in experiment [3], 236% (active). In addition, the outcome in experiment [4] was inactive.
Regarding `CCOC(=O)C1(CCCc2ccccc2)CCN(Cc2cnc(C)s2)CC1`, the outcome in experiment [1], in experiment [2], in experiment [3] and in experiment [4] was inactive.
As to `CCn1c(CSc2nc3ccccc3n2C)nc2ccccc21`, the outcome in experiment [1], in experiment [2], in experiment [3] and in experiment [4] was inactive.
For `COc1ccc(C)cc1NC(=O)C1C2C=CC(C2)C1C(=O)O` (stereo not given), the result in experiment [1], in experiment [2], in experiment [3] and in experiment [4] was inactive.
On to `ON/C=N/C(=S)Nc1ncc(C(F)(F)F)cc1Cl`, for which the activation in experiment [1] is 264% (active). The potentiation in experiment [2] is 69% (active); in experiment [3] it was 218% (active). For the same compound, the result in experiment [4] was inactive.
Regarding `CC1CCc2c(sc(NS(=O)(=O)c3ccccc3)c2C(=O)OC(C)C)C1` (stereo not given), the activation in experiment [1] was 284% (active). Moreover, the potentiation was 156% (active) in experiment [2] and 380% (active) in experiment [3]. For the same compound, the outcome in experiment [4] was inactive.
For `COC(=O)C1C(c2ccc(OC)c(OC)c2)NC(c2ccc(OC)c(OC)c2)C(C(=O)OC)S1(=O)=O` (stereo not given), the result in experiment [1], in experiment [2], in experiment [3] and in experiment [4] was inactive.
For `CC1CCN(C(=S)NC(=O)c2cccs2)CC1`, the activation in experiment [1] is 143% (active). The potentiation is 28.5% (active) in experiment [2] and 186% (active) in experiment [3]. Moreover, the outcome in experiment [4] was inactive.
Turning to `O=c1c2ccc(Cl)cc2[nH]c(=S)n1CCC1=CCCCC1`, the activation in experiment [1] was 156% (active). In addition, the potentiation is 48.5% (active) in experiment [2] and 166% (active) in experiment [3]. Further, the outcome in experiment [4] was inactive.
The like results for `Cc1cc(-c2csc3nc[nH]c(=S)c23)cc(C)c1C` were, in that order, 286% (active), 255% (active), 408% (active) and “inactive”.
For the compound `COC(=O)c1ccccc1NC(=S)NC(NC(=O)c1ccco1)C(Cl)(Cl)Cl` (stereo not given), the activation in experiment [1] was 138% (active). Moreover, the potentiation in experiment [2] was 54% (active); in experiment [3], 232% (active). Also, the result in experiment [4] was inactive.
`CC(C)NC(=O)/C(=C/c1cn(-c2ccccc2)nc1-c1cccc([N+](=O)[O-])c1)NC(=O)c1ccccc1`: the outcome in experiment [1], in experiment [2], in experiment [3] and in experiment [4] was inactive.
Take `Cc1cc(Cl)ccc1OCC(=O)N/N=C1\CC2C=CCC12` (stereo not given): the outcome in experiment [1], in experiment [2], in experiment [3] and in experiment [4] was inactive.
On to `COc1ccc(-n2cc(-c3ccccc3)c3c(=S)nc[nH]c32)cc1`, for which the activation in experiment [1] is 137% (active). In addition, the potentiation was 38% (active) in experiment [2] and 172% (active) in experiment [3]. The outcome in experiment [4] was inactive.
Regarding `Cc1ccc(OCc2n[nH]c(=S)n2-c2ccc(Br)cc2)cc1`, the outcome in experiment [1] and in experiment [4] was inactive. Moreover, the potentiation in experiment [2] is 22.5% (active); in experiment [3], 146% (active).
As for `CN1CCN(C=Nc2nc3ccccc3nc2N2CCCC2)CC1`, the outcome in experiment [1], in experiment [2], in experiment [3] and in experiment [4] was inactive.
Consider `CCCOc1ccc(CN(CCC#N)C(=S)NC(=O)c2ccccc2)cc1`, for which the activation in experiment [1] was 288% (active). The results for the potentiation in experiment [2] and in experiment [3] were 134% (active) and 303% (active), respectively. Besides, the result in experiment [4] was inactive.
As for `Oc1c(Cl)cc(Cl)cc1/C=N/c1nccs1`, the activation in experiment [1] was 174% (active). Further, the outcome in experiment [2], in experiment [3] and in experiment [4] was inactive.
In the case of `Cn1c(=O)c2c3c(sc2n2c(SCC(N)=O)nnc12)CC(C(C)(C)C)CC3` (stereo not given), the result in experiment [1], in experiment [2], in experiment [3] and in experiment [4] was inactive.
